Measured values reported in ChEMBL document CHEMBL3407369, “Exploration of cyanine compounds as selective inhibitors of protein arginine methyltransferases: synthesis and biological evaluation” (J Med Chem, 2015).
Activity calls are given as the source filed them. No cut-off for these calls is given here.

Legend:
[1] = biological target: T1, Protein arginine N-methyltransferase 1 (Homo sapiens, UniProt Q99873); test: Displacement of [3H]-SAM from recombinant His6-tagged PRMT1 (unknown origin) expressed in Escherichia coli BL21(DE3) at 10 uM incubated for 5 mins prior to H4(1 to 20)-BTN peptide addition measured after 8 mins by scintillation proximity assay
How it was run: (§1)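 His6-PRMT1 (0.02 µM) was purified from E. coli BL21(DE3) on Ni-NTA. It was preincubated 5 min with compound (10, 30 or 90 µM) and [3H]SAM (0.5 µM) in 50 mM HEPES pH 8.0, 1 mM EDTA, 50 mM NaCl, 0.5 mM DTT at ~25 °C. Biotinylated H4(1–20) peptide (1 µM) was added and the reaction run 8 min. It was quenched with isopropanol and read with streptavidin SPA beads. % inhibition was taken against water (full activity) and no-peptide blanks.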
Target sequence in this assay (Q99873 whole entry, looked up): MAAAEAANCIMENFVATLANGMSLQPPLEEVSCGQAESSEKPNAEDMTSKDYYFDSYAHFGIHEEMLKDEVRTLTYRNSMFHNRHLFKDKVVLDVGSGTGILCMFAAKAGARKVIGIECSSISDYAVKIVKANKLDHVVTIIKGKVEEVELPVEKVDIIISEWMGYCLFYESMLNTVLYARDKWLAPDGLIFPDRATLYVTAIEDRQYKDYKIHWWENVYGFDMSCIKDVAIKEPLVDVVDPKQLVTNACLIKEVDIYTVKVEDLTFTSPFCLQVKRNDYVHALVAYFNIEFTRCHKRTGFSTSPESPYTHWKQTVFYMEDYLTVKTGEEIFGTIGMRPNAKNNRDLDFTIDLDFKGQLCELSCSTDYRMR

[2] = biological target: T1, Protein arginine N-methyltransferase 1; test: Displacement of [3H]-SAM from recombinant His6-tagged PRMT1 (unknown origin) expressed in Escherichia coli BL21(DE3) at 30 uM incubated for 5 mins prior to H4(1 to 20)-BTN peptide addition measured after 8 mins by scintillation proximity assay; how it was run: as §1
Target sequence in this assay (Q99873 whole entry, looked up): as above

[3] = biological target: T1, Protein arginine N-methyltransferase 1; test: Displacement of [3H]-SAM from recombinant His6-tagged PRMT1 (unknown origin) expressed in Escherichia coli BL21(DE3) at 90 uM incubated for 5 mins prior to H4(1 to 20)-BTN peptide addition measured after 8 mins by scintillation proximity assay; how it was run: as §1
Target sequence in this assay (Q99873 whole entry, looked up): as above

[4] = biological target: T1, Protein arginine N-methyltransferase 1; test: Displacement of [3H]-SAM from recombinant His6-tagged PRMT1 (unknown origin) expressed in Escherichia coli BL21(DE3) incubated for 5 mins prior to H4(1 to 20)-BTN peptide addition measured after 8 mins by scintillation proximity assay
How it was run: (§2)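 Serial compound dilutions were tested in the same SPA format (His-tagged enzyme purified from E. coli BL21(DE3), 5 min preincubation, H4(1–20)-biotin substrate, 8 min reaction, ~25 °C, HEPES pH 8.0 buffer). [3H]SAM and peptide were set near their predetermined Km values for each enzyme. Remaining activity was fitted to a Hill-modified IC50 equation, giving IC50 and Hill coefficient.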
Target sequence in this assay (Q99873 whole entry): as the sequence (Q99873 whole entry, looked up) above

[5] = biological target: T2, Histone-arginine methyltransferase CARM1 (Homo sapiens, UniProt Q86X55); test: Displacement of [3H]-SAM from recombinant GST-tagged CARM1 (unknown origin) expressed in Escherichia coli BL21(DE3) incubated for 5 mins prior to H3.3 protein addition measured after 8 mins by P81 filter paper binding assay
T2 sequence (Q86X55 whole entry): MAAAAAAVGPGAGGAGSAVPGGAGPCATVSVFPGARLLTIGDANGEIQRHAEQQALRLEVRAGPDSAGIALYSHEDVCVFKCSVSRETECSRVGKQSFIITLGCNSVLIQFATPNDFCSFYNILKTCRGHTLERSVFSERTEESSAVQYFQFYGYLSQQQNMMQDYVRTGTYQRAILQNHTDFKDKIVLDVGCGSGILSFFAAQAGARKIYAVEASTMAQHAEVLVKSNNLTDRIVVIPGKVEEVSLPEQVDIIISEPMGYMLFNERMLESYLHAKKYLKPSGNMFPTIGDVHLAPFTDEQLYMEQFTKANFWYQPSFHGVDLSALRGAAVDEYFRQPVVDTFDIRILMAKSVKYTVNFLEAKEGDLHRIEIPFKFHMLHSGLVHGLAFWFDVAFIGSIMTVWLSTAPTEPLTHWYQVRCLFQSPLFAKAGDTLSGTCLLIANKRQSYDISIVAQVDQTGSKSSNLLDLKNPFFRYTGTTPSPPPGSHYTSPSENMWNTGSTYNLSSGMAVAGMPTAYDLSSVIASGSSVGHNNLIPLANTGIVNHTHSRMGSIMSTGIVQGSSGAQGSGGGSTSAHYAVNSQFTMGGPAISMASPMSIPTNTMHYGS

[6] = biological target: Protein arginine N-methyltransferase 8 (Homo sapiens, UniProt Q9NR22); test: Displacement of [3H]-SAM from recombinant His6-tagged PRMT8 (unknown origin) expressed in Escherichia coli BL21(DE3) incubated for 5 mins prior to H4(1 to 20)-BTN peptide addition measured after 8 mins by scintillation proximity assay; how it was run: as §2
[7] = biological target: Protein arginine N-methyltransferase 5 (Homo sapiens, UniProt O14744); test: Displacement of [3H]-SAM from recombinant His6-tagged PRMT5 (unknown origin) expressed in Escherichia coli BL21(DE3) incubated for 5 mins prior to H4(1 to 20)-BTN peptide addition measured after 8 mins by scintillation proximity assay
How it was run: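 Recombinant His6-PRMT5 was purified on Ni-NTA after IPTG induction in E. coli BL21(DE3). [3H]SAM and H4(1–20)BTN were set near their predetermined Km. Serially diluted compound was preincubated 5 min before peptide addition, reacted 8 min, isopropanol-quenched, and read with streptavidin SPA beads. IC50 and nH came from a Hill fit.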

[8] = organism: Homo sapiens; test: Selectivity ratio of IC50 for recombinant His6-tagged PRMT5 (unknown origin) to IC50 for recombinant His6-tagged PRMT1 (unknown origin)
[9] = organism: Homo sapiens; test: Selectivity ratio of IC50 for recombinant […] (unknown origin) to IC50 for recombinant His6-tagged PRMT1 (unknown origin)
[10] = organism: Homo sapiens; test: Selectivity ratio of IC50 for recombinant His6-tagged PRMT8 (unknown origin) to IC50 for recombinant His6-tagged PRMT1 (unknown origin)

Chain of Protein arginine N-methyltransferase 8 (Q9NR22 whole entry): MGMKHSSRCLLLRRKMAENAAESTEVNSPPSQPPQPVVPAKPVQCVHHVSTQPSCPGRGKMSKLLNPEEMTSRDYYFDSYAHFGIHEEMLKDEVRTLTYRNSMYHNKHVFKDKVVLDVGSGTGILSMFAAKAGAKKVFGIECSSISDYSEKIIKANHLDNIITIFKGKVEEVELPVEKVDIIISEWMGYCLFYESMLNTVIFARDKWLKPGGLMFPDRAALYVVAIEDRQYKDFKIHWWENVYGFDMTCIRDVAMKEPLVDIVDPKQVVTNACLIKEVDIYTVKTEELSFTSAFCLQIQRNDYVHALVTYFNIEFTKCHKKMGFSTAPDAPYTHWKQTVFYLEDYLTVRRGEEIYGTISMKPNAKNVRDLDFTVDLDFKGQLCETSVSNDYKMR
Chain of Protein arginine N-methyltransferase 5 (O14744 whole entry): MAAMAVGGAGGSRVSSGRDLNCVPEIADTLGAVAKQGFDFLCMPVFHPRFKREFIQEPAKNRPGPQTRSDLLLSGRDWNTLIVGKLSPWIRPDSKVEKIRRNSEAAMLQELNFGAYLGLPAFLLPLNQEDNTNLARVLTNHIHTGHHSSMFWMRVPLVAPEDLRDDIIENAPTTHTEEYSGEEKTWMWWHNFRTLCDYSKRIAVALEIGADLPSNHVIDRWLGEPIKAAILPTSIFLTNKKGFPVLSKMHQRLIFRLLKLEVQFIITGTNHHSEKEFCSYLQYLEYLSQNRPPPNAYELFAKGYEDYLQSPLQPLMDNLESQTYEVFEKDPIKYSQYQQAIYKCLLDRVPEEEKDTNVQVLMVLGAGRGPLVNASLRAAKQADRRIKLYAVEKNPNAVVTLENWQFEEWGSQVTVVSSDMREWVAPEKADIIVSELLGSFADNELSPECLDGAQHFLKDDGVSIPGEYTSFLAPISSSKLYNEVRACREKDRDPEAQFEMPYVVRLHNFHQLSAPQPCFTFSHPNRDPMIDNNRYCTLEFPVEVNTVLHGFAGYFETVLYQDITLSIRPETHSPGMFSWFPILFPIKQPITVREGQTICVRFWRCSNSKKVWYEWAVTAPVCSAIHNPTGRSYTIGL

SMILES	inhibition [1]	IC50 [4]	other results
CCCC[N+]1=C(C)C(C)(C)c2ccccc21	inactive		inhibition [2]: inactive; inhibition [3]: inactive
CCCC[N+]1=C(/C=C/C=C2/N(C)c3ccccc3C2(C)C)C(C)(C)c2cc(Br)ccc21	36%		
CCN1/C(=C/C(C)=C/c2sc3c4ccccc4ccc3[n+]2CC)Sc2c1ccc1ccccc21	92%	2.37 µM	
CCN1/C(=C/C=C/C=C/C2=[N+](CC)c3ccc4ccccc4c3C2(C)C)C(C)(C)c2c1ccc1ccccc21	89%	3.39 µM	
C(/C=C/c1sc2ccccc2[n+]1CCCc1ccccc1)=C1/Sc2ccccc2N1CCCc1ccccc1	76%		
CC1(C)C(/C=C/C=C2/N(CCCc3ccccc3)c3ccc(Br)cc3C2(C)C)=[N+](CCCc2ccccc2)c2ccc(Br)cc21	101%	1.25 µM	
CC1=[N+](CCCc2ccccc2)c2ccccc2C1(C)C	inactive		inhibition [2]: inactive; inhibition [3]: 80%
C(/C=C/c1sc2c3ccccc3ccc2[n+]1CCCc1ccccc1)=C1/Sc2c(ccc3ccccc23)N1CCCc1ccccc1	100%	3.05 µM	IC50 [5]: 5.8 µM; IC50 [6]: 28.4 µM; IC50 [7]: 7.04 µM; Ratio IC50 [8]: 2; Ratio IC50 [9]: 2; Ratio IC50 [10]: > 9
CCCCN1/C(=C/C(C)=C/c2sc3ccccc3[n+]2CCCC)Sc2ccccc21	77%		
CC[N+]1=C(/C=C/C=C2/N(C)c3ccccc3C2(C)C)C(C)(C)c2ccccc21	inactive		inhibition [2]: 9%; inhibition [3]: 41%
CN1/C(=C/C=C/C2=[N+](CCCc3ccccc3)c3ccccc3C2(C)C)C(C)(C)c2ccccc21	35%		inhibition [2]: 96%; inhibition [3]: 101%
CC1(C)C(/C=C/C=C2/N(CCCc3ccccc3)c3ccccc3C2(C)C)=[N+](CCCc2ccccc2)c2ccccc21	41%		inhibition [2]: 101%; inhibition [3]: 100%
CCCCN1/C(=C/C=C/c2sc3ccccc3[n+]2CCCC)Sc2ccccc21	79%		
CCCCN1/C(=C\C=C\C2=[N+](CCCC)c3ccc4ccccc4c3C2(C)C)C(C)(C)c2c1ccc1ccccc21		2.56 µM	
CCCCN1/C(=C/C=C/c2sc3c4ccccc4ccc3[n+]2CCCC)Sc2c1ccc1ccccc21	99%	4 µM	
CCCCN1/C(=C/C=C/c2sc3ccc(Br)cc3[n+]2CCCC)Sc2ccc(Br)cc21	91%	2.03 µM	IC50 [5]: 7.23 µM; IC50 [7]: 8.36 µM; Ratio IC50 [8]: 3; Ratio IC50 [9]: 3
CN1/C(=C/C=C/C2=[N+](CCC[N+](C)(C)C)c3ccccc3C2(C)C)C(C)(C)c2ccccc21	2%		
CCN1/C(=C/C=C/C2=[N+](CC)c3ccc(Br)cc3C2(C)C)C(C)(C)c2cc(Br)ccc21	11%		
CC1(C)C(/C=C/C(Cl)=C/C=C2/N(CCCc3ccccc3)c3ccc4ccccc4c3C2(C)C)=[N+](CCCc2ccccc2)c2ccc3ccccc3c21	96.3%	1.81 µM	
CCN1/C(=C/C=C/C2=[N+](CC)c3ccc4ccccc4c3C2(C)C)C(C)(C)c2c1ccc1ccccc21	27%		

SMILES	inhibition [1]	IC50 [4]	other results
CCN1/C(=C/C=C/c2sc3ccccc3[n+]2CC)Sc2ccccc21	46%		
CC[N+]1=C(C)C(C)(C)c2ccccc21	inactive		inhibition [2]: inactive; inhibition [3]: inactive
CC1(C)C(/C=C/C=C2/N(CCCc3ccccc3)c3ccc(Cl)cc3C2(C)C)=[N+](CCCc2ccccc2)c2ccc(Cl)cc21	100%	1.15 µM	
CCCCN1/C(=C/C(/C=C/c2ccccc2)=C/c2sc3ccccc3[n+]2CCCC)Sc2ccccc21	48%		
CCN1/C(=C/C=C/C2=[N+](CC)c3ccc(Cl)cc3C2(C)C)C(C)(C)c2cc(Cl)ccc21	7%		
CCCCN1/C(=C/C=C/C2=[N+](CCCC)c3ccccc3C2(C)C)C(C)(C)c2ccccc21	inactive		inhibition [2]: 48%; inhibition [3]: 91%
CN1/C(=C/C=C/C2=[N+](CCC[N+](C)(C)C)c3ccc(S(=O)(=O)[O-])cc3C2(C)C)C(C)(C)c2ccccc21	inactive		
CCCCN1/C(=C/C=C/C2=[N+](CCCC)c3ccc(Cl)cc3C2(C)C)C(C)(C)c2cc(Cl)ccc21	34%		
CCN1/C(=C\C=C\C2=[N+](CC)c3ccccc3C2(C)C)C(C)(C)c2ccccc21	4%		inhibition [2]: 42%; inhibition [3]: 60.6%
CCCCN1/C(=C/C=C/C2=[N+](CCCC)c3ccc4ccccc4c3C2(C)C)C(C)(C)c2c1ccc1ccccc21	91%		
CCCCN1/C(=C/C=C/c2sc3cc(Br)ccc3[n+]2CCCC)Sc2cc(Br)ccc21	93%	2.67 µM	
CCN1/C(=C/C=C/c2sc3c4ccccc4ccc3[n+]2CC)Sc2c1ccc1ccccc21	40%		
CCCCN1/C(=C/C=C(Br)/C=C/C2=[N+](CCCC)c3ccc(Br)cc3C2(C)C)C(C)(C)c2cc(Br)ccc21	96%	3.38 µM	IC50 [5]: 21.5 µM; IC50 [6]: 84.9 µM; IC50 [7]: 35.4 µM
CC1(C)C(/C=C/C=C/C=C2/N(CCCc3ccccc3)c3ccc4ccccc4c3C2(C)C)=[N+](CCCc2ccccc2)c2ccc3ccccc3c21	70.2%	5.76 µM	
CCN1/C(=C/C=C/c2sc3cc(Br)ccc3[n+]2CC)Sc2cc(Br)ccc21	88%	6.43 µM	
CCCC[N+]1=C(/C=C/C=C2/N(C)c3ccccc3C2(C)C)C(C)(C)c2ccccc21	8%		inhibition [2]: 32%; inhibition [3]: 79%
CCCCN1/C(=C/C=C/C2=[N+](CCCC)c3ccc(Br)cc3C2(C)C)C(C)(C)c2cc(Br)ccc21	48%		
CCN1/C(=C/C=C(Cl)/C=C/C2=[N+](CC)c3ccc4ccccc4c3C2(C)C)C(C)(C)c2c1ccc1ccccc21	69%		
CN1/C(=C/C=C/C2=[N+](CCCS(=O)(=O)[O-])c3ccccc3C2(C)C)C(C)(C)c2ccccc21	inactive		
CC1(C)C(/C=C/C=C2/N(CCCc3ccccc3)c3ccc4ccccc4c3C2(C)C)=[N+](CCCc2ccccc2)c2ccc3ccccc3c21	100%	0.61 µM	IC50 [6]: 1.74 µM; IC50 [7]: 1.4 µM
